Results: ChEMBL document CHEMBL1140866, “New pyrazoline bearing 4(3H)-quinazolinone inhibitors of monoamine oxidase: synthesis, biological evaluation, and structural determinants of MAO-A and MAO-B selectivity” (Bioorg Med Chem, 2009)

Key:
[1] = molecular target: T1, Amine oxidase [flavin-containing] B (Rattus norvegicus, UniProt P19643); test: Inhibition of MAO-B in rat liver homogenate after 60 mins by Lineweaver-Burke plot; format: tissue-based; conditions: for Activity: rat, 1 h, TDE = time-dependent effect
T1 sequence (P19643 whole entry): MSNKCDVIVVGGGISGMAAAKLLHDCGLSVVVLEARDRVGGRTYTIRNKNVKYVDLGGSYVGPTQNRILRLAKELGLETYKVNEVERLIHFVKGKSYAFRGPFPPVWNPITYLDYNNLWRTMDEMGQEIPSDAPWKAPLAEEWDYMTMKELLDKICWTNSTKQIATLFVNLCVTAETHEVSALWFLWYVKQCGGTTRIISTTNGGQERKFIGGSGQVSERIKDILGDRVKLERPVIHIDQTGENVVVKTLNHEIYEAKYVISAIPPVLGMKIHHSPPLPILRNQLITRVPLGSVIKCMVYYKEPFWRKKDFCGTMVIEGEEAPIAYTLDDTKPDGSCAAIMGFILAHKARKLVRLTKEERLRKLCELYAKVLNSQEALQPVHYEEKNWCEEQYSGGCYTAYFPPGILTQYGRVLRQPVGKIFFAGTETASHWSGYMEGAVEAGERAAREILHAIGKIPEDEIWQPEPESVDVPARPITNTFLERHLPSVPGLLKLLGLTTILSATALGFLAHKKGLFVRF

[2] = molecular target: T1, Amine oxidase [flavin-containing] B; test: Inhibition of MAO-B in rat liver homogenate after 60 mins by residual activity plot; format: tissue-based
Mus musculus [3] = test: Anxiolytic activity in albino mouse assessed as time spent on closed arm at 100 mg/kg, ip by plus-maze test; format: functional; parameters: unit not given here; conditions: route intraperitoneal
In short: (§1)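 Mice given compounds i.p. at 100 mg/kg in DMSO/water (1:4), about 0.1 mL, 1 h before testing; controls got 0.1 mL vehicle; n = 7–8. Housed eight per cage, 20 ± 2 °C, 12 h light/dark. Each animal did the plus-maze first, then forced swim.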

Mus musculus [4] = test: Anxiolytic activity in albino mouse assessed as total number of entries into arms at 100 mg/kg, ip by plus-maze test; format: functional; conditions: route intraperitoneal; in short: as §1
[5] = molecular target: T2, Amine oxidase [flavin-containing] A (Rattus norvegicus, UniProt P21396); test: Inhibition of MAO-A in rat liver homogenate after 60 mins by residual activity plot; format: tissue-based
T2 sequence (P21396 whole entry): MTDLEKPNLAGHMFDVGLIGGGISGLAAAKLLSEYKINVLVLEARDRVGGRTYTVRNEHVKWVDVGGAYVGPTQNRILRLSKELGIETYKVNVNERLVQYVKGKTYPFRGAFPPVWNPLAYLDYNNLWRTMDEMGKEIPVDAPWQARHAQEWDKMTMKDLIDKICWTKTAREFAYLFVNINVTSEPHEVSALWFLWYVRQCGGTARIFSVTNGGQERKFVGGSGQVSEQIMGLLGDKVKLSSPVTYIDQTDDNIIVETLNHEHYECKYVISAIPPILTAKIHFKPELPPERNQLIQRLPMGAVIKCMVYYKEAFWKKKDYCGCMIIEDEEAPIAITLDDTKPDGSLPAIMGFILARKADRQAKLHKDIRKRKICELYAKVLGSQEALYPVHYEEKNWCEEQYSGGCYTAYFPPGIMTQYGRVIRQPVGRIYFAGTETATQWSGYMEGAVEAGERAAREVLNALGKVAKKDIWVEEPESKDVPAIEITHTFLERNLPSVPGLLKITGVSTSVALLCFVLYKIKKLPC

[6] = molecular target: T2, Amine oxidase [flavin-containing] A; test: Inhibition of MAO-A in rat liver homogenate after 60 mins by Lineweaver-Burke plot; format: tissue-based; conditions: for Activity: rat, 1 h, TDE = time-dependent effect
Mus musculus [7] = test: Antidepressant activity in albino mouse assessed as immobility time at 100 mg/kg, ip by forced swim test; format: functional; conditions: route intraperitoneal; in short: as §1
Mus musculus [8] = test: Anxiolytic activity in albino mouse assessed as total number of entries into arms at 5 mg/kg, ip by plus-maze test; format: functional; conditions: route intraperitoneal
Mus musculus [9] = test: Anxiolytic activity in albino mouse assessed as time spent on closed arm at 5 mg/kg, ip by plus-maze test; format: functional; conditions: route intraperitoneal
Mus musculus [10] = test: Antidepressant activity in albino mouse assessed as immobility time at 5 mg/kg, ip by forced swim test; format: functional; conditions: route intraperitoneal

| SMILES | Ki [1] [µM] | Activity [1] | IC50 [2] [µM] | Activity (Mus musculus [3]) | arm entries (Mus musculus [4]) [entries] | IC50 [5] [µM] | Ki [6] [µM] | Activity [6] | Activity (Mus musculus [7]) [%] | arm entries (Mus musculus [8]) [entries] | Activity (Mus musculus [9]) [%] | Activity (Mus musculus [10]) [%] |
| --- | --- | --- | --- | --- | --- | --- | --- | --- | --- | --- | --- | --- |
| COc1ccc(C2CC(c3ccccc3)=NN2c2nc3ccccc3c(=O)n2C)cc1 (stereo unspecified) | 9.9 | tde | 400 | 162.43 | 5.37 | 4.51 | 1.03 | tde | 58 | – | – | – |
| Cc1ccc(C2CC(c3ccccc3)=NN2c2nc3ccccc3c(=O)n2C)cc1 (stereo unspecified) | 7.9 | tde | 484 | 178.25 | 3.87 | 4.51 | 2.56 | tde | 43.25 | – | – | – |
| Cn1c(N2N=C(c3ccccc3)CC2c2ccc(Br)cc2)nc2ccccc2c1=O (stereo unspecified) | 10.6 | tde | 485 | 230 | 3.25 | 1.68 | 1.17 | tde | 65.12 | – | – | – |
| O=C(NCCN1CCOCC1)c1ccc(Cl)cc1 [MOCLOBEMIDE] | 10.2 | – | – | – | – | – | – | – | – | 6.15 | 250.72 | 54.3 |
